Rev-erbA mod – modulators of Rev-erb alpha DNA binding, primary screen, biochemical, FITC-DNA, fluorescence polarization, uHTS; Nuclear receptor subfamily 1 group D member 1 (Homo sapiens), P20393; Rev-erbα–FITC-DNA binding, 90 min; activity, % at 10 µM; actives 0.79% (n = 370,000); AID 1259318, 2017;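 active = activity above about 14%, limit read from the data; passing the limit was not always enough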
PG9 binder – binders of HIV-1 gp120 antibody PG9, primary screen, biochemical, TR-FRET | actives 0.43% (n = 360,000) | HIV-1 gp120 / PG9 antibody interaction | TR-FRET gp120-PG9 antibody binding | inhibition, % at 6.7 µM; in the data active = inhibition above about 8.5%
NR2E3 ag-1 – NR2E3 agonists in two-hybrid cells, primary screen, cell-based, luminescence, CHO-S, Gal4-NCOR/VP16-NR2E3; Photoreceptor-specific nuclear receptor (Homo sapiens), Q9Y5X4; luciferase; inhibition of corepressor binding, % at 3.98 µM; actives 0.35% (n = 360,000);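 active = inhibition above the mean of all tested compounds plus 3 SD, cut at about 70% in these data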;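 note: higher means lower luciferase signal from less NR2E3 corepressor binding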
Target sequence (Q9Y5X4 whole entry, looked up, the tested form may be a part): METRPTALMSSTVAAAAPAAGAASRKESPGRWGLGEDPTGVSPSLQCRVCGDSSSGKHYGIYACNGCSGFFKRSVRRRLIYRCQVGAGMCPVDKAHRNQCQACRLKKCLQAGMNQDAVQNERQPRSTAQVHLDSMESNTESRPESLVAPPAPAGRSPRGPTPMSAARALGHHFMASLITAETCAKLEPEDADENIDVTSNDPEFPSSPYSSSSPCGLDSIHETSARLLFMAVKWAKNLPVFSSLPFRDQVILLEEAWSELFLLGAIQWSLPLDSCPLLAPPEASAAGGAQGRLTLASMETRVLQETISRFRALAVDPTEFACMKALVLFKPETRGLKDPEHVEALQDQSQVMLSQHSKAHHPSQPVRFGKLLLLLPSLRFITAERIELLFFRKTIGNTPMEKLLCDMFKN
NR2E3 ag-2 – inhibitors of NR2E3-RetCOR corepressor binding, primary screen, NR2E3 agonist project, biochemical, TR-FRET, GST-NR2E3, biotin-RetCOR | 1536-well | inhibition of corepressor binding, % at 4.78 µM | actives 0.12% (n = 320,000) | AID 2300, 2010;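 active = percent inhibition above the cutoff of mean plus 3 SD of all tested compounds, set per screening campaign, cut at about 20% in these data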
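System: GST-tagged NR2E3 plus biotinylated RetCOR corepressor; Amount: 1.35 nM GST-tagged NR2E3 final; Dosing: single nominal compound dose of 4.8 µM; Schedule: 5 h incubation at 4 °C; Technique: TR-FRET with europium anti-GST and streptavidin-D2, 340 nm excitation; Controls: biotin wells as high control, 0.6% DMSO wells as low control.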
PG9 bind confirm – binders of anti-gp120 antibody PG9, confirmation, biochemical, TR-FRET | shares compounds with PG9 binder | actives 90% (n = 1,500) | inhibition, % at 6.7 µM | TR-FRET PG9 antibody binding; in the data active = inhibition above about 9%
PGV04 Ab binding – binders of control antibody PGV04, counter-screen for PG9 antibody binder project, biochemical, TR-FRET, distinct HIV envelope site | shares compounds with PG9 binder | TR-FRET PGV04 antibody-gp120 binding | inhibition, % at 6.7 µM | actives 95% (n = 1,500); in the data active = inhibition above about 9.5%
PG9 bind DR – small-molecule binders of antibody PG9, dose response, biochemical, TR-FRET, HIV-1 gp120 antibody; shares compounds with PG9 binder; TR-FRET PG9 antibody-gp120 binding inhibition; IC50, µM; 95 tested, under 10 active; AID 651848, 2012; in the data active = IC50 below about 10 µM
PGV04 DR counter – binders of control antibody PGV04, dose response, counter-screen for PG9 antibody binder project, biochemical, TR-FRET, distinct HIV envelope site. shares compounds with PG9 binder. TR-FRET binding to control antibody PGV04. IC50, µM. actives 20% (n = 95)
PG126 DR counter – binders of control antibody PG126, dose response, counter-screen for PG9 antibody binder project, biochemical, TR-FRET, distinct HIV envelope site; actives 20% (n = 95); IC50, µM; TR-FRET binding to antibody PG126, counterscreen; AID 651939, 2012; shares compounds with PG9 binder
Each line names hits and unclear results; the compound was inactive in the other large screens (follow-up assays come after a bar, where shown). An excerpt weighted towards active compounds, which were near 1.4% of everything screened. Cut-off read from the data, not from the text of the source, unless noted: active = IC50 below about 9 µM; inactive = the rest.

CCCCNC(=O)C1c2ccccc2OCC(=O)N1CCOC (centres undefined)	none (no result: NR2E3 ag-2)
O=C1N/C(=N\c2ccccn2)SC1Cc1ccc(Cl)cc1 (centres undefined)	PG9 binder 9.3 | PG9 bind confirm 17.0 | PGV04 Ab binding 28.7
Cc1ccc2[nH]c(-c3ccccc3)c(CN(C)C)c(=O)c2c1	none
CCc1nnc(NC(=O)CSc2nnc(-c3ccccc3O)n2-c2ccc(C)cc2)s1	PG9 binder 11 | PG9 bind confirm 14 | PGV04 Ab binding 22
O=C(O)c1ccccc1C(=O)c1cccc2c(Br)cccc12	PG9 binder 54 (no result: NR2E3 ag-2) | PG9 bind confirm 68 | PGV04 Ab binding 83
COc1cc(-c2nc3c4ccccc4nc(=S)n3[nH]2)cc(OC)c1OC	none
Cc1ccc(-n2nc3c(=S)[nH]nc(C)c3c2C)cc1	PG9 binder 45 | PG9 bind confirm 28 | PGV04 Ab binding 25 | PG9 bind DR inactive | PGV04 DR counter inactive | PG126 DR counter inactive
Cc1nnc(N)nc1C	none
CC(=O)c1c(C)[nH]c(C(=O)NC2=NCCS2)c1C	none
Cc1cc(SCC(=O)NC2CCCCC2)nc2ccccc12	PG9 binder 18 | PG9 bind confirm 22 | PGV04 Ab binding 27
COc1ccc(-c2nc3ccc(C)cn3c2Cc2cccc(F)c2)cc1OC	none (no result: NR2E3 ag-2)
COc1ccc(-n2ncc3c(=O)n(CC(=O)Nc4ccc5c(c4)OCCO5)cnc32)cc1	PG9 binder 12 | PG9 bind confirm 19 | PGV04 Ab binding 23
CCn1c(SCC(=O)Nc2cc(C)on2)nc2sc3c(c2c1=O)CCCC3	PG9 binder 9.2 | PG9 bind confirm inactive | PGV04 Ab binding 23.8
Cc1ccc2nc(SCC(=O)NCC3CCCO3)c(C#N)cc2c1 (centres undefined)	PG9 binder 13 | PG9 bind confirm 22 | PGV04 Ab binding 36
COc1cc(CC2COC(=O)C2Cc2ccc(O)c(OC)c2)ccc1O (centres undefined)	none (no result: NR2E3 ag-1, NR2E3 ag-2)
CCOC(=O)Cc1csc(NC(=O)c2ccc(S(=O)(=O)N(CCOC)CCOC)cc2)n1	none
CCOC(=O)Cn1c(=NC(=O)CSC(C)=O)sc2cc(F)ccc21	PG9 binder 40 | PG9 bind confirm 69 | PGV04 Ab binding 80
CCCCOC(=O)c1ccc(NC(=O)COC(=O)c2ccc3ncsc3c2)cc1	none
CC1CN(C(=O)CCC(=O)NC2CCCCC2)c2ccccc2S1 (centres undefined)	none
CCCCn1c(NC(=O)c2ccco2)c(S(=O)(=O)c2ccc(C)cc2)c2nc3ccccc3nc21	PG9 binder 18 (no result: NR2E3 ag-2) | PG9 bind confirm 21 | PGV04 Ab binding 25
O=C(Cn1cnc2ccccc2c1=O)Nc1nc2ccccc2s1	PG9 binder 17.9 | PG9 bind confirm 21.2 | PGV04 Ab binding 28.1
COc1ccc2nc(SCC(=O)NC3CC3)c(C#N)cc2c1	PG9 binder 20 | PG9 bind confirm 26 | PGV04 Ab binding 47
COc1cc(C(=O)Nc2ccccc2-c2nnn(CC(N)=O)n2)cc(OC)c1OC	none
CN(C)c1ccc(CNS(=O)(=O)c2ccc3c(c2)NC(=O)CS3)cc1	none
Cc1csc(NC(=O)C(Cc2ccccc2)n2cccc2)n1 (centres undefined)	none
COc1cccc(Nc2nc3cc(OC)ccc3cc2C#N)c1	PG9 binder 13.4 | PG9 bind confirm 23.9 | PGV04 Ab binding 24.6
COc1ccc(-c2csc(C(O)c3cccnc3)n2)cn1 (centres undefined)	none (no result: NR2E3 ag-2)
O=S(=O)(c1ccccc1)c1nc(-c2ccc(F)cc2)oc1NCC1CCCO1 (centres undefined)	none
Cc1cc(=O)n2c(C(=O)Nc3ccc(C(=O)OC(C)C)cc3)c(C(=O)Nc3ccccc3)sc2n1	PG9 binder 12.2 | PG9 bind confirm 22.1 | PGV04 Ab binding 31.0
CC(=O)Nc1ccc(Br)c2ccccc12	PG9 binder 11 | PG9 bind confirm 22 | PGV04 Ab binding 23
Cc1ccc(C(=O)C2=C(O)C(=O)N(CC3CCCO3)C2c2ccccc2F)o1 (centres undefined)	PG9 binder 13 | PG9 bind confirm 23 | PGV04 Ab binding 31
CCOC(=O)c1c(NC(=O)C2C3C=CC(CC3)C2C(=O)O)sc(C)c1CC (centres undefined)	PG9 binder 8.7 | PG9 bind confirm 18 | PGV04 Ab binding 23
Cc1ccc(C(=O)NCC(=O)OCC(=O)N2CC(C)OC(C)C2)cc1 (centres undefined)	none
c1ccc(Nc2nc(N3CCCC3)nc(N3CCOCC3)n2)cc1	none
Cc1cc(C)c2c(N)c(C(=O)Nc3cccc(C)c3C)sc2n1	PG9 binder 8.9 | PG9 bind confirm 46 | PGV04 Ab binding 70
Cc1cccc(C(=O)NCC(=O)OCC(=O)c2ccc(Br)s2)c1	PG9 binder 8.8 (no result: NR2E3 ag-2) | PG9 bind confirm 14.4 | PGV04 Ab binding 20.9
CCCC1Cc2c(sc3nc(SC)nc(N)c23)CO1 (centres undefined)	PG9 binder 15.8 | PG9 bind confirm 18.4 | PGV04 Ab binding 34.2
O=C(CSc1nc2ccccc2c(=O)n1NC(=O)c1ccccc1)c1ccc(Cl)cc1	none
COc1ccc(N(C(=O)c2ccc(Br)o2)C2C=CS(=O)(=O)C2)c(OC)c1 (centres undefined)	none
COC(=O)C1(C)CN(S(=O)(=O)c2ccc(C)cc2)c2cc(OC)ccc2C1=O (centres undefined)	PG9 binder 8.6 | PG9 bind confirm 15 | PGV04 Ab binding 18
Cc1cccc(NC(=O)c2nc[nH]c2C(=O)N2CCC(C)CC2)c1	none
COc1ccc(C2=NS(=O)(=O)N(C)C(C(=O)Nc3ccc4c(c3)OCO4)=C2)cc1	none
Cc1cccc(C(=O)Oc2cc(C)[nH]c(=O)c2[N+](=O)[O-])c1	none
CC(=O)c1ccc(NC(=O)CSc2nc(N)c3cc4c(nc3n2)CCCC4)cc1	PG9 binder 22 | PG9 bind confirm 14 | PGV04 Ab binding 26

From PubChem
